Results on 44 compounds are retold here after ChEMBL document CHEMBL1131000, “Synthesis and quantitative structure-activity relationships of N-(1-benzylpiperidin-4-yl)phenylacetamides and related analogues as potent and selective sigma1 receptor ligands” (J Med Chem, 1998).

In this test the target is Sigma 2 receptor. Kind of test: Binding affinity towards sigma 2 receptor site in rat liver membranes using [3H]DTG as radioligand in presence of (+)-pentazocine. The format is cell membranes, Membrane. The procedure, abridged:
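Male Sprague-Dawley rat liver crude P2 membranes, 35 μg protein, with 3 nM [3H]DTG plus 100 nM (+)-pentazocine to mask σ1 sites. Incubated in 50 mM Tris-HCl pH 8.0 for 120 min at 25 °C. Nonspecific binding defined with 5 μM DTG. Filtration, then scintillation counting. IC50 by nonlinear regression.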
By Ki is commonly meant a measure of affinity in units of concentration, obtained from inhibition or displacement. As to `O=C(Cc1ccc2c(c1)OCO2)NC1CCN(Cc2ccccc2)CC1`, the inhibition constant (Ki) amounted to 290 nM.
The same measure for `O=C(Cc1ccc([N+](=O)[O-])cc1[N+](=O)[O-])NC1CCN(Cc2ccccc2)CC1`: 243 nM; for `OC(CCCN1CCC(O)(c2ccc(Cl)cc2)CC1)c1ccc(F)cc1` (centres undefined) [HYDROXYHALOPERIDOL]: 28.6 nM; for `COc1cc(CC(=O)NC2CCN(Cc3ccccc3)CC2)cc(OC)c1`: above 1000 nM.
For the compound `O=C(Cc1c(Cl)cccc1Cl)NC1CCN(Cc2ccccc2)CC1`, the Ki stood at 70.8 nM.
In the case of `O=C(Cc1cccc(Cl)c1)NC1CCN(Cc2ccccc2)CC1`, the Ki was 36.9 nM.
As to `O=C(Cc1ccccc1C(F)(F)F)NC1CCN(Cc2ccccc2)CC1`, the Ki is 61.9 nM.
The value for `O=C(Cc1ccccc1Cl)NC1CCN(Cc2ccccc2)CC1` was 174 nM.
As to `O=C(Cc1cc(F)cc(F)c1)NC1CCN(Cc2ccccc2)CC1`, the Ki is 37.3 nM.
On to `O=C(Cc1ccc(F)cc1)NC1CCN(Cc2ccccc2)CC1`, for which the inhibitory constant (Ki) was found to be 69.2 nM.
Take `O=C(Cc1cccc(F)c1)NC1CCN(Cc2ccccc2)CC1`: the inhibition constant Ki is 153 nM.
Take `CSc1ccc(CC(=O)NC2CCN(Cc3ccccc3)CC2)cc1`: the inhibition constant (Ki) was found to be 83.3 nM.
For the compound `O=C(Cc1cccc([N+](=O)[O-])c1)NC1CCN(Cc2ccccc2)CC1`, the Ki was 79.2 nM.
Consider `O=C(Cc1cccc(O)c1)NC1CCN(Cc2ccccc2)CC1`, for which the Ki was above 1000 nM.
In the case of `O=C(Cc1ccccc1Br)NC1CCN(Cc2ccccc2)CC1`, the inhibition constant Ki came out at 86.6 nM.
`O=C(Cc1ccccc1F)NC1CCN(Cc2ccccc2)CC1`: the Ki is 667 nM.
For the compound `O=C(Cc1ccc(Cl)cc1Cl)NC1CCN(Cc2ccccc2)CC1`, the Ki turned out to be 24.5 nM.
In the case of `COc1ccc(CC(=O)NC2CCN(Cc3ccccc3)CC2)cc1`, the inhibition constant (Ki) is 483 nM.
For `O=C(Cc1ccc(C(F)(F)F)cc1)NC1CCN(Cc2ccccc2)CC1`, the Ki was 53.4 nM.
The value for `O=C(Cc1ccc(O)cc1)NC1CCN(Cc2ccccc2)CC1` was above 1000 nM; that for `O=C(Cc1ccc(Br)cc1)NC1CCN(Cc2ccccc2)CC1` was 23.9 nM.
The same measure for `O=C(Cc1ccccc1)NC1CCN(Cc2ccccc2)CC1`: 240 nM; for `O=C(Cc1ccc(O)c(Cl)c1)NC1CCN(Cc2ccccc2)CC1`: 757 nM.
The same measure for `COc1ccc(CC(=O)NC2CCN(Cc3ccccc3)CC2)cc1OC`: above 1000 nM; for `O=C(Cc1ccc(F)c(F)c1)NC1CCN(Cc2ccccc2)CC1`: 53.5 nM.
As to `O=C(Cc1c(F)cccc1F)NC1CCN(Cc2ccccc2)CC1`, the inhibition constant (Ki) came out at 207 nM.
The value for `O=C(Cc1cccc(C(F)(F)F)c1)NC1CCN(Cc2ccccc2)CC1` was 37.8 nM.
`O=C(Cc1ccccc1[N+](=O)[O-])NC1CCN(Cc2ccccc2)CC1`: the inhibitory constant (Ki) was 493 nM.
For `O=C(Cc1ccc(O)c(O)c1)NC1CCN(Cc2ccccc2)CC1`, the Ki is above 1000 nM.
For `O=C(Cc1ccccc1O)NC1CCN(Cc2ccccc2)CC1`, the Ki was 343 nM.
As for `COc1ccc(NC(=O)NC2CCN(Cc3ccccc3)CC2)c(OC)c1`, the Ki amounted to 227 nM.
As for `O=C(Cc1ccc([N+](=O)[O-])cc1)NC1CCN(Cc2ccccc2)CC1`, the inhibitory constant (Ki) was found to be 105 nM.
The value for `COc1cc(CC(=O)NC2CCN(Cc3ccccc3)CC2)cc(OC)c1OC` was above 1000 nM.
Consider `COc1cccc(C(O)CNC2CCN(Cc3ccccc3)CC2)c1OC` (centres undefined), for which the Ki turned out to be 535 nM.
Take `CSc1ccc(NC(=O)NC2CCN(Cc3ccccc3)CC2)cc1`: the Ki was found to be 80.5 nM.
For the compound `COc1cccc(CC(=O)NC2CCN(Cc3ccccc3)CC2)c1`, the Ki turned out to be 326 nM.
The value for `O=C(Cc1ccc(Cl)c(Cl)c1)NC1CCN(Cc2ccccc2)CC1` was 14.6 nM.
For `COc1ccc(OC)c(CC(=O)NC2CCN(Cc3ccccc3)CC2)c1`, the Ki was above 1000 nM.
On to `O=C(Cc1cccc(Br)c1)NC1CCN(Cc2ccccc2)CC1`, for which the Ki was determined as 15.2 nM.
Regarding `O=C(Cc1ccc(Cl)cc1)NC1CCN(Cc2ccccc2)CC1`, the Ki is 80.7 nM.
Regarding `O=C(Cc1ccc(F)cc1F)NC1CCN(Cc2ccccc2)CC1`, the Ki worked out at 130 nM.
For `Nc1ccc(CC(=O)NC2CCN(Cc3ccccc3)CC2)cc1`, the inhibitory constant (Ki) was above 1000 nM.
With `O=C(Cc1cc(F)ccc1F)NC1CCN(Cc2ccccc2)CC1`, the Ki came to 129 nM.
The value for `COc1ccccc1CC(=O)NC1CCN(Cc2ccccc2)CC1` was above 1000 nM.
